Experimental data taken from paper PMC7449315 (Journal for Immunotherapy of Cancer, 2020).

Assay: phase I trial: safety and tolerability
Format: in vivo, human
Procedure, shortened: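 Fifteen patients were dosed orally twice daily (three per cohort, 100–800 mg). AEs, DLTs, physical exams, vital signs, ECGs and laboratory chemistry, hematology and coagulation were recorded from first dose to end of treatment. AEs were graded by the investigator using NCI CTCAE v4.03. DLTs were assessed in cycle 1 (days 1–28): grade ≥3 or immune-related non-hematologic events, and grade ≥4 hematologic events.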

[1] = 800 mg two times per day, one patient

NS(=O)(=O)[C@H]1CC[C@](F)(CC[C@H]2c3ccccc3-c3cncn32)CC1 [M4112]
no MTD was defined: MTD (doses up to 800 mg two times per day)
not established: RP2D (in vivo)
15 (100) n (%): Any AE (Total (N=15))
no deaths reported: deaths during the dose-escalation phase (all doses)
33.3%: TEAE fatigue (all patients (N=15))
20.5%: median probability of a DLT (Bayesian model estimate) (800 mg)
no DLTs were observed: DLT (600 mg two times per day (n=3))
3 (100) n (%): Any AE (800 mg two times per day (n=3))
2 (66.7) n (%): Diarrhea (600 mg two times per day (n=3)) | Lipase increased (600 mg two times per day (n=3)) | Aspartate aminotransferase increased (800 mg two times per day (n=3))
3 (20.0) n (%): Any SAE (Total (N=15)) | Blood creatine phosphokinase increased (Total (N=15)) | Blood creatinine increased (Total (N=15)) | Cough (Total (N=15)) | Decreased appetite (Total (N=15)) | Diarrhea (Total (N=15)) | Lipase increased (Total (N=15))
grade 3 allergic dermatitis: DLT during cycle 1 [1] | serious TEAE (one patient, 800 mg two times per day cohort, related to treatment)
5 (33.3) n (%): Fatigue (Total (N=15))
4 (26.7) n (%): Nausea (Total (N=15)) | Vomiting (Total (N=15))
grade 2 ascites: serious TEAE (one patient, 600 mg two times per day cohort, unrelated to treatment)
≤ 6 h: time to resolution of the DLT after treatment withdrawal (800 mg two times per day, grade 3 allergic dermatitis with fever and hypotension)
0 (0.0) n (%): Aspartate aminotransferase increased (600 mg two times per day (n=3)) | Blood creatine phosphokinase increased (600 mg two times per day (n=3)) | Cough (600 mg two times per day (n=3)) | Decreased appetite (600 mg two times per day (n=3)) | Dyspepsia (600 mg two times per day (n=3)) | Dysphagia (600 mg two times per day (n=3)) | Fever (600 mg two times per day (n=3)) | Hypercalcemia (600 mg two times per day (n=3)) | Lymphocyte count decreased (600 mg two times per day (n=3)) | Maculopapular rash (600 mg two times per day (n=3)) | Palmar-plantar erythrodysesthesia syndrome (600 mg two times per day (n=3)) | Platelet count decreased (600 mg two times per day (n=3)) | Abdominal distension (800 mg two times per day (n=3)) | Abdominal pain (800 mg two times per day (n=3)) | Amylase increased (800 mg two times per day (n=3)) | Anemia of malignant disease (800 mg two times per day (n=3)) | Cough (800 mg two times per day (n=3)) | Dehydration (800 mg two times per day (n=3)) | Diarrhea (800 mg two times per day (n=3)) | Dyspepsia (800 mg two times per day (n=3)) | Dysphagia (800 mg two times per day (n=3)) | Hypercalcemia (800 mg two times per day (n=3)) | Lipase increased (800 mg two times per day (n=3)) | Maculopapular rash (800 mg two times per day (n=3)) | Palmar-plantar erythrodysesthesia syndrome (800 mg two times per day (n=3)) | Tumor pain (800 mg two times per day (n=3)) | Vomiting (800 mg two times per day (n=3))
3.1%–62.2: probability of a DLT, 95% credible interval (800 mg)
26.7%: TEAE nausea (all patients (N=15)) | TEAE vomiting (all patients (N=15))
1 (33.3) n (%): Blood alkaline phosphatase increased (600 mg two times per day (n=3)) | Blood creatinine increased (600 mg two times per day (n=3)) | Dehydration (600 mg two times per day (n=3)) | Fatigue (600 mg two times per day (n=3)) | Gamma-glutamyl transferase increased (600 mg two times per day (n=3)) | Nausea (600 mg two times per day (n=3)) | Tumor pain (600 mg two times per day (n=3)) | Vomiting (600 mg two times per day (n=3)) | Alanine aminotransferase increased (800 mg two times per day (n=3)) | Any SAE (800 mg two times per day (n=3)) | Blood alkaline phosphatase increased (800 mg two times per day (n=3)) | Blood creatine phosphokinase increased (800 mg two times per day (n=3)) | Blood creatinine increased (800 mg two times per day (n=3)) | Decreased appetite (800 mg two times per day (n=3)) | Fatigue (800 mg two times per day (n=3)) | Fever (800 mg two times per day (n=3)) | Gamma-glutamyl transferase increased (800 mg two times per day (n=3)) | Lymphocyte count decreased (800 mg two times per day (n=3)) | Nausea (800 mg two times per day (n=3)) | Platelet count decreased (800 mg two times per day (n=3))
grade 2 QT prolongation: QT prolongation resulting in dose reduction (not a DLT) [1]
grade 3 disease progression: serious TEAE (one patient, 400 mg two times per day cohort, unrelated to treatment)
2 (13.3) n (%): Abdominal distension (Total (N=15)) | Abdominal pain (Total (N=15)) | Alanine aminotransferase increased (Total (N=15)) | Amylase increased (Total (N=15)) | Anemia of malignant disease (Total (N=15)) | Aspartate aminotransferase increased (Total (N=15)) | Blood alkaline phosphatase increased (Total (N=15)) | Dehydration (Total (N=15)) | Dyspepsia (Total (N=15)) | Dysphagia (Total (N=15)) | Fever (Total (N=15)) | Gamma-glutamyl transferase increased (Total (N=15)) | Hypercalcemia (Total (N=15)) | Lymphocyte count decreased (Total (N=15)) | Maculopapular rash (Total (N=15)) | Palmar-plantar erythrodysesthesia syndrome (Total (N=15)) | Platelet count decreased (Total (N=15)) | Tumor pain (Total (N=15))
13.3%: patients who discontinued M4112 treatment due to TEAEs (two of 15 patients)
